Screening data as filed in PubChem.
PglD DTNB: C. jejuni PglD acetyltransferase inhibitors, primary screen, biochemical, DTNB colorimetric, single point | UDP-N-acetylbacillosamine N-acetyltransferase PglD (Campylobacter jejuni) | purified PglD enzyme, DTNB colorimetric CoA detection | inhibition, % at 12.5 µM | actives 0.098% (n = 360,000) | AID 602405, 2012; in the data active = inhibition above about 16%, passing the limit was not always enough; inconclusive = no clear call, values can overlap the other calls
FN deposit inh: inhibitors of fibronectin matrix deposition, primary screen, AH1F cells, Alexa488-fibronectin fluorescence, plate reader; AH1F fibroblasts, overnight; actives 0.086% (n = 350,000); inhibition, % at 12.6 µM;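 active = mean inhibition across replicates of 30% or more, regardless of how many single replicates reach that level; inconclusive = mean under 30% yet at least half of replicates reach 30%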
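Material – AH1F fibroblast monolayer, labelled fibronectin deposition · Reagent – labelled fibronectin 24 nM · Timing – 1 h adhesion, overnight exposure · Measured by – fluorescence at 485 nm excitation, 525 nm emission · Read-out – inhibition of fibronectin deposition signal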
rRNA inh HTS: reduced GFP signal of wild-type E. coli, primary screen, bacterial rRNA inhibitor project, GFP/RFP fluorescence, OD600, single point. E. coli WT GFP vs humanized-ribosome RFP mutants, 24 h; hits give low values; DMSO median 0, no signal -100. GFP signal change (wild-type ribosome), % (no concentration beside the values). actives 1.6% (n = 350,000). AID 720706, 2013;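 active = significant combined selectivity score with lowered wild-type GFP, culture density cut under 30%, mutant RFP and density less affected; inactive = any of these conditions unmet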
HIV Env fusion: inhibitors of HIV-1 Env-driven cell-cell fusion, primary screen, HeLa-JRFL effector, CEM21 target cells, luciferase; inhibition, % at 12.3 µM; actives 1.1% (n = 360,000); AID 651610, 2012;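 active = mean replicate inhibition score of at least 50 and every replicate individually at or above 50; inconclusive = only one of the two criteria met; inactive = mean below 50 and not all replicates reaching 50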
PGC1a acetyl inh: inhibitors of PGC1a acetylation signal, primary screen, cell-based, U2OS, AlphaScreen, inhibitor mode. AlphaScreen anti-acetyl-lysine; with virally co-expressed GCN5 acetyltransferase. inhibition, % at 15.6 µM. actives 0.17% (n = 350,000);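 active = every replicate shows inhibition of at least 40%; inconclusive = mean inhibition at least 40% but some replicate below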
DENV2 CPE rescue: inhibitors of DENV2 cytopathic effect, primary screen, cell-based, plate reader, single concentration; actives 1.7% (n = 350,000); CPE inhibition, % at 9.99 µM; AID 651640, 2012; DENV2-infected cells, cytopathic effect rescue; in the data active = CPE inhibition above about 20%, passing the limit was not always enough; inconclusive = no clear call, values can overlap the other calls; tested in BHK-21 cells
Large screens that a line does not name were inactive; [ ] = dose if it differs, or a comment. Rows were chosen to be rich in hits. Some 3.5% of all compounds tested hit in one or more screens of this group.

C[C@@H]1CCCCO[C@H](CN(C)C(=O)Nc2ccc(C(F)(F)F)cc2)[C@@H](C)CN([C@@H](C)CO)C(=O)c2cc(NC(=O)Cc3ccccc3)ccc2O1	DENV2 CPE rescue 42 (no result: FN deposit inh)
COc1ccc(-c2csc(CCn3nc(C)cc3C)n2)cc1	rRNA inh HTS -21 (no result: PglD DTNB, PGC1a acetyl inh)
Cc1ccc(C(=O)/C=C/C(=O)O)cc1	none (no result: rRNA inh HTS, DENV2 CPE rescue)
CC(C)CC(COCc1ccc(Cl)cc1)N1CCN(C(=O)c2ccc(Cl)cc2Cl)CCC1=O (stereo not drawn)	DENV2 CPE rescue 100
Cc1cccc(C)c1NC(=O)C(C)n1c(-c2ccc(=O)[nH]c2)nc2ccccc21 (stereo not drawn)	DENV2 CPE rescue 21 (no result: PglD DTNB, PGC1a acetyl inh)
C[C@@H]1CN([C@H](C)CO)C(=O)c2cc(C#CC3CCCCC3)cnc2O[C@H]1CN(C)S(=O)(=O)c1ccccc1	none (no result: FN deposit inh)
COc1ccc(CN2C[C@H](O)COC[C@@H]3O[C@@H](CC(=O)N4CCc5ccccc5C4)CC[C@H]32)cc1	none (no result: HIV Env fusion)
C=CCN1C=C2C(=O)C(C)(OC(=O)CCC(=O)OC)C(=O)C=C2C=C1C1CC1 (stereo not drawn)	DENV2 CPE rescue 50
CN1CCN(c2nc(-c3ccc(C(C)(C)C)cc3)nc3ccccc23)CC1	none
O=C(Cc1cn(Cc2ccccc2)c2ccccc12)Nc1ccc(Oc2cccnc2)cc1	DENV2 CPE rescue 49 (no result: PglD DTNB, PGC1a acetyl inh)
COc1cc(/C=C(\C#N)C(=O)NC2CCCCC2C)ccc1OS(=O)(=O)c1ccc(C)cc1 (stereo not drawn)	none (no result: rRNA inh HTS, PGC1a acetyl inh, DENV2 CPE rescue)
COc1ccccc1-c1ccc2n(c1=O)C[C@@H]1[C@@H](CO)[C@H](C(=O)N(C)C)N(C(=O)c3cccnc3)[C@H]21	none (no result: FN deposit inh, HIV Env fusion, PGC1a acetyl inh)
C#CCN(Cc1cccc(F)c1)C(=O)c1nnc2c3ccccc3n(S(=O)(=O)c3ccc(C)cc3)c2n1	none (no result: PglD DTNB, PGC1a acetyl inh)
C[C@@H]1CCCCO[C@H](CN(C)C(=O)Nc2cccc3ccccc23)[C@@H](C)CN([C@H](C)CO)C(=O)c2cc(NC(=O)Nc3ccccc3)ccc2O1	none
Cc1c(C(=O)O)oc2ccc(S(=O)(=O)NCc3ccc(F)cc3)cc12	none (no result: PglD DTNB, rRNA inh HTS, DENV2 CPE rescue)
CC(C)CC#Cc1cnc2c(c1)C(=O)N([C@@H](C)CO)C[C@H](C)[C@@H](CN(C)C(=O)c1ccccc1F)O2	none
CC(C)[C@H](NC(=O)CC1CCCC1)C(=O)N1CCC[C@H]1C(=O)NCCc1ccccc1Cl	none (no result: PglD DTNB, PGC1a acetyl inh)
O=C(C[C@@H]1C=C[C@H](NC(=O)Nc2ccccc2F)[C@@H](CO)O1)NCc1ccc(-c2ccccc2)cc1	none
O=S(=O)(c1cccc(C(F)(F)F)c1)N1CCN(CC(O)COCc2ccccc2)CC1 (stereo not drawn)	DENV2 CPE rescue 63
CNC[C@H]1OCCCC[C@H](C)Oc2ccc(NC(=O)c3ccccc3)cc2C(=O)N([C@@H](C)CO)C[C@@H]1C	none (no result: FN deposit inh)
O=C(CSc1nnnn1C1CCCCC1)NCCc1ccccc1	rRNA inh HTS -28 (no result: FN deposit inh, HIV Env fusion)
C[C@H](CO)N1C[C@H](C)[C@H](CN(C)Cc2cccnc2)Oc2cc(C3=CCCC3)ccc2S1(=O)=O	DENV2 CPE rescue 28
NC(=O)N/N=C/c1cn(-c2ccccc2)nc1-c1ccccc1	rRNA inh HTS -18 (no result: PglD DTNB)
Cc1cc(C(=O)CSc2ncnc3ccccc23)c(C)n1C1CC1	DENV2 CPE rescue 28
CCOC(=O)[C@@H]1[C@H]2COc3ccccc3[C@@H]2N2C(=O)N(c3cccc(Cl)c3)C(=O)[C@@]12C	HIV Env fusion 55 (no result: PGC1a acetyl inh)
CNC(=O)C[C@@H]1CC[C@H]2[C@H](COc3ccc(NC(=O)c4cscn4)cc3C(=O)N2C)O1	none
C[C@H](CO)N1C[C@H](C)[C@H](CN(C)CC2CCCCC2)Oc2ccc(NC(=O)Nc3ccc4c(c3)OCO4)cc2CC1=O	DENV2 CPE rescue 34 (no result: FN deposit inh)
C[C@H]1CN([C@@H](C)CO)C(=O)c2cc(NC(=O)Cn3cnnn3)ccc2O[C@H]1CN(C)Cc1ccc(-c2ccccc2)cc1	DENV2 CPE rescue 33 (no result: FN deposit inh)
O=C(C[C@@H]1CC[C@H](NS(=O)(=O)c2ccccc2)[C@@H](CO)O1)NCc1ccc(Cl)c(Cl)c1	none
CC(C)NC(=O)N1CC2(C1)[C@H](c1ccccc1)[C@@H](CO)N2C(=O)c1ccccn1	DENV2 CPE rescue 33 (no result: PglD DTNB, FN deposit inh, HIV Env fusion)
CN1C(=O)c2cc(NC(=O)NC3CCCC3)ccc2OC[C@H]2O[C@H](CC(=O)O)CC[C@@H]21	none (no result: HIV Env fusion)
N/C(=N\OC(=O)Cc1ccc(Cl)cc1)c1ccncc1	rRNA inh HTS -22 (no result: PglD DTNB)
Cc1ccccc1C(=O)O/N=C/c1c(N2CCOCC2)n(C)c2ccccc12	HIV Env fusion 60 (no result: rRNA inh HTS, DENV2 CPE rescue)
COc1cccc(Cn2c(-c3nonc3N)nc3ccccc32)c1	none (no result: FN deposit inh, rRNA inh HTS, HIV Env fusion, DENV2 CPE rescue)
O=S(=O)(c1ccc(F)cc1)N1CC[C@@H]2[C@H]1c1cc(C#CC3CCCCC3)ccc1N[C@@H]2CO	none (no result: PglD DTNB, HIV Env fusion)
COC(=O)Cc1[nH]nc2c1C1(C(=O)N(Cc3ccccc3)c3ccccc31)C(C#N)=C(N)O2 (stereo not drawn)	none (no result: rRNA inh HTS, DENV2 CPE rescue)
C[C@@H]1CN([C@H](C)CO)C(=O)c2cc(NC(=O)C3CC3)ccc2O[C@H]1CN(C)Cc1ccccc1	none (no result: FN deposit inh, HIV Env fusion)
CCCN(C)C[C@H]1OCCCC[C@H](C)Oc2ccc(NS(=O)(=O)c3c(C)noc3C)cc2C(=O)N([C@@H](C)CO)C[C@H]1C	DENV2 CPE rescue 32 (no result: FN deposit inh)
CCN(CC)c1ccc(/C=N/NC(=O)c2ccc(Br)o2)cc1	rRNA inh HTS -23 (no result: PglD DTNB, PGC1a acetyl inh, DENV2 CPE rescue)
O=[N+]([O-])c1ccccc1S(=O)(=O)Nc1cccc(-c2ccc3nncn3n2)c1	DENV2 CPE rescue 65 (no result: FN deposit inh)
Cc1ccc(NC(=O)CCC(=O)N/N=C/c2ccc(O)cc2O)cc1	rRNA inh HTS -12 (no result: PGC1a acetyl inh)
COc1cc2c(cc1OC)C(c1ccc(-c3ccc(Cl)c(Cl)c3)o1)=NCC2	HIV Env fusion 83 (no result: rRNA inh HTS, DENV2 CPE rescue)
COc1ccc(OC)c(C2C(C(=O)Nc3ccc(F)cc3)=C(C)Nc3nc(CCCO)nn32)c1 (stereo not drawn)	none
